Experimental data from publication PMC4258470 (Journal of molecular biology, 2014).

Key:
TAZ2 domain of CBP = test: In vitro GB1 pulldown, TAZ2; type: binding, mouse; conditions: H6GB1 alone as negative control; legend refers to TAZ1 and TAZ2
[1] = tested on: pRb acetylation in MEF cells; test: In-cell pRb acetylation assay, MEF cells; type: cell-based, mouse; conditions: for pRb acetylation, MEF cells before Cre treatment: floxed CBP/p300 MEF, prior to Cre
Outline: (§1)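 Primary mouse embryonic fibroblasts homozygous for floxed CBP and p300 alleles, grown in DMEM with 10% calf serum, stably transduced with LXSN-E7 retrovirus and selected in 600 μg/ml G418. Lysed in NETN with inhibitors. pRb immunoprecipitated from 0.8–1.0 mg extract, 7–8% SDS-PAGE, PVDF blots probed with anti-pRb or anti-acetyl-lysine, ECL.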

[2] = tested on: N-terminal region of p300, encompassing the TAZ1 (or CH1) domain; conditions: buffer containing 2.5 mM EDTA; cited from earlier work
[3] = tested on: pRb acetylation in BJ cells; test: In-cell pRb acetylation assay; type: cell-based, human; conditions: retroviral transduction, vs control vector (BP)
Outline: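 Human BJ foreskin fibroblasts (DMEM, 10% calf serum) stably transduced with LXSN control vector or E7 retrovirus and selected in 600 μg/ml G418. Lysed by sonication in NETN containing butyrate, TSA, phosphatase and protease inhibitors. Anti-pRb IP from 0.8–1.0 mg extract, SDS-PAGE, blots probed for acetyl-lysine and pRb, ECL. Background-corrected AcK/pRb band ratio normalised to vector, mean of two independent experiments.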

cellular transformation = conditions: epithelial cells, E7 alone; cited from earlier work
[4] = tested on: p53 transcriptional activity; conditions: in cells; cited from earlier work
p130 = conditions: in vitro; cited from earlier work
pRb in BJ cells = test: pRb level by Western blot, BJ cells; type: cell-based, human; conditions: retroviral transduction, vs control vector (BP); lysates and IP
Outline: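 Human BJ fibroblasts (DMEM, 10% calf serum) retrovirally transduced with LXSN control vector or E7 and G418-selected (600 μg/ml). Sonicated in NETN buffer with phosphatase, deacetylase and protease inhibitors. Both lysates and anti-pRb immunoprecipitates (0.8–1.0 mg extract) resolved on 7–8% SDS-PAGE and Western blotted with anti-pRb, ECL detection.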

pRb in MEF cells = test: pRb level by Western blot, MEF cells; type: cell-based, mouse; conditions: floxed CBP/p300 MEF, prior to Cre
Outline: as §1

p300 TAZ1 domain = conditions: read-out: affinity measured by sedimentation equilibrium for p300 TAZ1; 4°C; cited from earlier work
[5] = tested on: HPV E2 transcriptional activity; conditions: cited from earlier work
pocket domain of pRb = conditions: read-out: Kd for pRb; pRb pocket domain (pRb-AB); cited from earlier work
[6] = tested on: TAZ2 domain of CBP with pRb-AB; test: 1H-15N HSQC NMR of 15N-TAZ2 with E7; type: binding, mouse; conditions: 15N-TAZ2:E7:pRb-AB 1:0.25:1; NMR buffer pH 6.8
[7] = biological target: T1, TAZ2 domain of CBP (residues 1764–1855) (Mus musculus, UniProt P45481); test: 1H-15N HSQC NMR titration of 15N-TAZ2; type: binding; conditions: TAZ2 vs TAZ1 of CBP; fluorescence and NMR
T1 sequence (P45481 1764-1855): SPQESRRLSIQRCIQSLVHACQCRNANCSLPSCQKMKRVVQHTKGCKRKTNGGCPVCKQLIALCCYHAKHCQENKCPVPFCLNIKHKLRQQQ

[8] = biological target: T1, TAZ2 domain of CBP (residues 1764–1855); test: Fluorescence anisotropy, competition with ppE7; type: binding; conditions: phosphorylated vs non-phosphorylated (Table 1)

Substance: p53(13-61): p53 residues 13-61, positive control
- pulldown signal vs H6GB1 background (TAZ2 domain of CBP): bind significantly above the background signal

Substance: E7(1-98): full length high-risk HPV16 E7 (residues 1-98), homodimer
- E7-induced pRb acetylation, MEF cells lacking CBP/p300 ([1]; Cre-treated MEF cells, listed as full-length HPV16 E7): acetylation levels were substantially decreased in CBP/p300^−/− cells
- pRb acetylation, MEF cells before Cre treatment ([1]; listed as E7): increased levels of pRb acetylation
- pRb acetylation, MEF cells before Cre treatment ([1]; listed as full-length HPV16 E7): Enhanced acetylation of pRb
- interaction with p300 regions in GST pulldown [2]: interacts most strongly with the N-terminal region of p300, encompassing the TAZ1 (or CH1) domain
- pRb acetylation, BJ cells ([3]; listed as E7): increased levels of acetylation
- pRb acetylation, BJ cells ([3]; listed as full-length E7): enhanced
- pRb acetylation, BJ cells ([3]; listed as full-length HPV16 E7): Enhanced acetylation of pRb
- transformation and immortalization (cellular transformation): sufficient to transform and immortalize epithelial cells, albeit with lower efficiency
- inhibition of p53 transcriptional activity [4]: inhibit p53 transcriptional activity in cells
- enhancement of p300-mediated acetylation of p130 (p130): enhances p300-mediated acetylation of the retinoblastoma protein family member p130
- pRb level, BJ cells (pRb in BJ cells): decreased levels of pRb
- pRb level, MEF cells before Cre treatment (pRb in MEF cells): significantly decreased levels of pRb
- Kd (p300 TAZ1 domain): 900 to 3500 nM
- repression of HPV E2 transcriptional activity [5]: represses HPV E2 transcriptional activity

Substance: pp16-E7(1-51): HPV16 E7(1-51) phosphorylated by casein kinase II (CKII) at serines 31 and 32
- Kd (pocket domain of pRb): 2 nM

Substance: 16-E7(1-51): construct containing the disordered CR1 and CR2 domains, residues M1-H51, of HPV16 E7
- pRb acetylation, BJ cells [3]: comparable to control cells
- ternary complex (TAZ2:E7:pRb-AB) formation by NMR [6]: unable to support ternary complex formation
- tighter binding to TAZ2 than to TAZ1 [7]: ~ 1000 -fold
- pRb level, BJ cells (pRb in BJ cells): comparable to control cells
- enhancement of binding to TAZ2 by CKII phosphorylation of Ser31 and Ser32 [8]: 3 -fold

Substance: STAT1(710-750): STAT1 residues 710-750, positive control (SEVHPSRLQTTDNLLPMSPEEFDEVSRIVGSVEFDSMMNTV)
- pulldown signal vs H6GB1 background (TAZ2 domain of CBP): bind significantly above the background signal
